Data set [1] has as its system MKN-74. In words: Antitumor activity against human MKN74 cells xenografted in BALB/c mouse assessed as reduction in tumor volume at 50 mg/kg, po administered once daily for 16 days measured every 3 days during compound dosing. Format: functional, organism-based. In outline: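 Female nude mice bearing subcutaneous HL-60, MKN-74 or HeLa xenografts, 8 per group. Dosing was vehicle control or 50 mg/kg p.o. once daily for 16 days. Tumor volume followed over time, mean ± SEM.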
(In general: A xenograft is tissue or cells of one species grown in another, often human tumour cells in immunodeficient mice.)

Data set [2] in a line: Effect on Ras/Raf/MEK/ERK signaling in human MKN74 cells assessed as change in MEK1/2 expression at 0.5 uM measured up to 24 hrs by Western blot analysis. Format: cell-based. In outline: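 MKN-74 cells exposed to 0.5 μM for 0, 6, 12 and 24 h. Ras, Raf, p-MEK1/2, MEK1/2, p-JNK, JNK, p-p38 and p38 immunoblotted, with GAPDH as loading control.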
(Immunoblotting shows a protein as a band on a membrane.)

In data set [3] the test system is HL-60. In words: Induction of cytoplasmic vacuolization in human HL60 cells. Format: functional, cell-based.
Data set [4] is described as follows: AUC (0 to t) in Sprague-Dawley rat at 10 mg/kg, po by LC-MS analysis. Format: ADME, organism-based. The conditions noted are these: in vivo. In outline: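 Rats, two groups of 3; single i.v. dose 1 mg/kg or oral dose 10 mg/kg. Plasma concentration-time profiles used to derive T1/2, Tmax, Cmax, AUC0-t, AUC0-∞ and oral bioavailability. Data from triplicate testing, ± standard deviation.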

The subject of data set [5] is MKN-74. In words: Cytotoxicity against human MKN74 cells harboring siRNA assessed as reduction in cell viability at 0.5 uM by MTT assay. Format: functional, cell-based. Put shortly:
(§1)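 MKN-74 cells transfected with ATG5-specific or negative-control siRNA for the indicated times, then treated with 0.5 μM. Viability read by MTT assay.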
For orientation: Tetrazolium assays rely on reduction of a dye to a coloured formazan, in cell work by metabolically active cells.

For data set [6], the target named is MAPK3/MAPK7 (Homo sapiens) (UniProt P27361+Q13164). As to the kind of experiment: Inhibition of ERK1/5 in human MKN74 cells assessed as reduction in c-MYC phosphorylation at S62 residue at 0.5 uM measured up to 24 hrs by Western blot analysis. The class given is cell-based.
Chain of MAPK3/MAPK7 (Homo sapiens) (P27361 whole entry, looked up): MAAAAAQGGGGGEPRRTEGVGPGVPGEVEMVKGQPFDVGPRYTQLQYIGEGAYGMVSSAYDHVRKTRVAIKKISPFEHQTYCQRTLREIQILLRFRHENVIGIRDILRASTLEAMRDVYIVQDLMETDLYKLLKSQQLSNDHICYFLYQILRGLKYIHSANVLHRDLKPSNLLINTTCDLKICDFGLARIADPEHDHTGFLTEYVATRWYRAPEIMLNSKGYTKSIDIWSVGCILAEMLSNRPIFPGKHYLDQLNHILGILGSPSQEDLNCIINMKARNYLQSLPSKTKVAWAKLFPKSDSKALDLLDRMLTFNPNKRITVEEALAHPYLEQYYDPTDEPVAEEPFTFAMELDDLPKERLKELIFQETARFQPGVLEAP
Chain of MAPK3/MAPK7 (Homo sapiens) (Q13164 whole entry, looked up): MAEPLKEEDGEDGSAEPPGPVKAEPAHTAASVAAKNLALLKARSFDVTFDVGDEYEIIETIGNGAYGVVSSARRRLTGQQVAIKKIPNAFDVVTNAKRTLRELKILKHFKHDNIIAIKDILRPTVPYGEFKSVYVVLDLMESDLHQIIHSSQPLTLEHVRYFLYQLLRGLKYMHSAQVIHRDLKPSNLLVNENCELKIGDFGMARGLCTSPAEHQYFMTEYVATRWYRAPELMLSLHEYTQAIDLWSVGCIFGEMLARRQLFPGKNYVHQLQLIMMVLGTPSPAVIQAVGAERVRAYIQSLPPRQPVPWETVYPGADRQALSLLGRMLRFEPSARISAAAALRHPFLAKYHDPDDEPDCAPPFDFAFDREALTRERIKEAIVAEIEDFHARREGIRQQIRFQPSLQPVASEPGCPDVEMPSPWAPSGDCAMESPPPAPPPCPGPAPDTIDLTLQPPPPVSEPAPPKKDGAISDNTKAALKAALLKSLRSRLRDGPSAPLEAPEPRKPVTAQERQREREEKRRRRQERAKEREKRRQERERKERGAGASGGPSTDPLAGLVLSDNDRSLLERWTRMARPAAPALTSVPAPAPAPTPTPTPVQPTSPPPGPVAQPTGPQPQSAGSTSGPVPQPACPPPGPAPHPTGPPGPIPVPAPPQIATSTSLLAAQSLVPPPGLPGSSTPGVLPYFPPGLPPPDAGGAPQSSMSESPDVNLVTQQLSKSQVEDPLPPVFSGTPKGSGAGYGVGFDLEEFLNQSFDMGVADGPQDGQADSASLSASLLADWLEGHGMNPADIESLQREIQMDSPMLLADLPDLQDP
Data set [7] has as its system MKN-74. In words: Cytotoxicity against human MKN74 cells harboring ATG5 siRNA assessed as reduction in cell viability at 0.5 uM by MTT assay. Format: functional, cell-based. In outline: as §1
Data set [8] has as its system HL-60. As to the kind of experiment: Antitumor activity against human HL60 cells xenografted in BALB/c mouse assessed as reduction in tumor weight at 50 mg/kg, po administered once daily for 16 days measured post-last dose. The class given is functional, organism-based. In outline:
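Female nude mice bearing subcutaneous xenografts (8 per group) received vehicle or 50 mg/kg p.o. once daily for 16 days. Excised tumors weighed and compared with control group.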

SMILES strings stand for the structures. Calls of active or inactive are those of the source. The rule behind the calls is not given here.

Turning to `NC(=O)c1c(NC(=O)c2ccccc2Cl)sc2c1CCN(C(=S)Nc1ccccc1Cl)C2`, the outcome in the data set on MKN-74 [1], in the data set on MKN-74 [5] and in the data set with HL-60 [8] was Active. Besides, the outcome (in data set [2]; in the data set with HL-60 [3]; with MKN-74 [7]) was inactive. This molecule also had an AUC(0-t) in data set [4] of 5080 ng·h/mL. Besides, the inhibition entry in data set [6] was “Active”.

Usually AUC(0-t) stands for the area under the concentration-time curve up to a stated or last time point.

(Values after ChEMBL document CHEMBL4342467, “Discovery of a Novel Dual-Target Inhibitor of ERK1 and ERK5 That Induces Regulated Cell Death to Overcome Compensatory Mechanism in Specific Tumor Types” (J Med Chem, 2020).)
